The values that follow come from ChEMBL document CHEMBL1139773, “New fluoro-diphenylchalcogen derivatives to explore the serotonin transporter by PET” (Bioorg Med Chem Lett, 2007).

Holding throughout (format): tissue-based
The target in experiment [1] is Norepinephrine transporter (Rattus norvegicus, UniProt Q9WTR4). Briefly: Displacement of [3H]nisoxetine from NET in rat brain. The method in brief: (§1)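 Competition binding in rat cortical and striatal brain homogenates, with tissue assignment per transporter not specified. Radioligands were [3H]WIN 35,428 for DAT, [3H]nisoxetine for NET and [3H]paroxetine for SERT. Ki values are means of two independent experiments, each run in triplicate; some entries come from a single experiment (n = 1, in triplicate).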

Experiment [2] concerns the target T1, Sodium-dependent serotonin transporter (Rattus norvegicus, UniProt P31652). Put plainly: Displacement of [3H]paroxetine from SERT in rat brain. The method in brief:
as §1
(In general: In a radioligand displacement assay an active substance lowers the binding of a labelled ligand.)

In experiment [3] the target is Sodium-dependent dopamine transporter (Rattus norvegicus, UniProt P23977). Briefly: Displacement of [3H]WIN-35428 from DAT in rat brain. The essentials: as §1
The target of experiment [4] is T1, Sodium-dependent serotonin transporter. Briefly: Displacement of [3H]citalopram from SERT in rat brain.

As usually defined, the Ki is a dissociation constant, usually derived from enzyme kinetics or from competition with a known ligand. Higher therefore signals weaker binding.

T1 sequence (P31652 whole entry): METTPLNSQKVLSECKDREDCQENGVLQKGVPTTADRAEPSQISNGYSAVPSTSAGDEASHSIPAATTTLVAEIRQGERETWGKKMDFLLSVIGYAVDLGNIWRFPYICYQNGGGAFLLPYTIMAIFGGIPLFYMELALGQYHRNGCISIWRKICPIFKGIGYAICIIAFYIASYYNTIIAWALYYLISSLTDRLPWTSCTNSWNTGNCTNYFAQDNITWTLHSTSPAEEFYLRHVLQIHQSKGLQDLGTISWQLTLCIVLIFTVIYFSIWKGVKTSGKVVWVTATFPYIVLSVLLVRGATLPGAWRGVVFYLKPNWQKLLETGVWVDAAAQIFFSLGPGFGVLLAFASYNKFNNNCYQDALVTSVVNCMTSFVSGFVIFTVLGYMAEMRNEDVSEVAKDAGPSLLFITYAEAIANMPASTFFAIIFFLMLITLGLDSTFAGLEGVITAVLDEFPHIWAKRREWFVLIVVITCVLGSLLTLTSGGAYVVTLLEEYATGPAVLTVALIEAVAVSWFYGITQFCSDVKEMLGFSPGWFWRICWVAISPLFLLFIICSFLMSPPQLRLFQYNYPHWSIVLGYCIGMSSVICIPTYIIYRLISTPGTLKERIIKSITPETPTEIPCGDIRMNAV
Sodium-dependent dopamine transporter, sequence (P23977 whole entry): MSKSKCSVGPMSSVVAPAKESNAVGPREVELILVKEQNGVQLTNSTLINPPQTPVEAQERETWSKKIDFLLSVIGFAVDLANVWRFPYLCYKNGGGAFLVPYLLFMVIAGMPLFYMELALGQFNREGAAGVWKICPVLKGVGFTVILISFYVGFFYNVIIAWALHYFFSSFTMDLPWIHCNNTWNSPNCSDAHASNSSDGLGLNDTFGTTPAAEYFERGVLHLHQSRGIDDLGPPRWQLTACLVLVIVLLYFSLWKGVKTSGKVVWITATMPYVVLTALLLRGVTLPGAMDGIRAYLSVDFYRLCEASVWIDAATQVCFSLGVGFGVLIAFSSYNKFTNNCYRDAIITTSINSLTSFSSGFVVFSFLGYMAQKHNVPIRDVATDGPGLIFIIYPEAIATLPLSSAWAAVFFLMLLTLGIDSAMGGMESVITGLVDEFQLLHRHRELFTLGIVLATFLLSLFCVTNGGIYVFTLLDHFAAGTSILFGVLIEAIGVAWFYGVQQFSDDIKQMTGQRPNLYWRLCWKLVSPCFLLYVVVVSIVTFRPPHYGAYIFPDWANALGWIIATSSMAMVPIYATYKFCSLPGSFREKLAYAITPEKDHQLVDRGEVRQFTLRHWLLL
Norepinephrine transporter, sequence (Q9WTR4 whole entry): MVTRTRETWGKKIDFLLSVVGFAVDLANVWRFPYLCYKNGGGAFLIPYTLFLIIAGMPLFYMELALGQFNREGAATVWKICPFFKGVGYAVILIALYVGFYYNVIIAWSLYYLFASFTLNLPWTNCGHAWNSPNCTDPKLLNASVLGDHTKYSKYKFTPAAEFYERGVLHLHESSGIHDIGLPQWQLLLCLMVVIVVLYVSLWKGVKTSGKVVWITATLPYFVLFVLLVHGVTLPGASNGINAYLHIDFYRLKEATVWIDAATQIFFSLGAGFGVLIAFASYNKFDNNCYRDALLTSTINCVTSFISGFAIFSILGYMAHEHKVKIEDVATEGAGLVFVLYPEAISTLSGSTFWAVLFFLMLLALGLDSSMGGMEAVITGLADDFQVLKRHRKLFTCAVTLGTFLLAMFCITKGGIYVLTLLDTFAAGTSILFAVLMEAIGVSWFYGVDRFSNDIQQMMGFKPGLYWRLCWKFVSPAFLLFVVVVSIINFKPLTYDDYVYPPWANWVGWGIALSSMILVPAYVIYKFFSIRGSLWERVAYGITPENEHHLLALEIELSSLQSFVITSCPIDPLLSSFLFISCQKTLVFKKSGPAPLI

For the compound `Cc1ccc(Oc2ccc(F)cc2CN(C)C)c(N)c1`, the Ki in experiment [1] turned out to be 0.518 µM; in experiment [2], 0.00701 µM; in experiment [3] it was 2.79 µM.

Regarding `CN(C)Cc1cc(F)ccc1Oc1ccc(C#N)cc1N`, the Ki in experiment [1] stood at 5.55 µM; in experiment [2], 0.00291 µM; in experiment [3], 68.3 µM.

`Cc1ccc(Sc2ccc(F)cc2CN(C)C)c(N)c1`: the inhibitory constant (Ki) in experiment [1] was found to be 1.04 µM; in experiment [2] it was 0.00027 µM; in experiment [3], 3.65 µM.

Consider `Cc1ccc(Sc2ccccc2CN(C)C)c(N)c1`, for which the inhibition constant (Ki) amounted to 0.00062 µM in experiment [2] and 4.16 µM in experiment [3].

`CN(C)Cc1cc(F)ccc1Sc1ccc(Cl)cc1N`: the Ki was determined as 0.919 µM in experiment [1], 0.00035 µM in experiment [2] and 1.84 µM in experiment [3].

With `CN(C)Cc1cc(F)ccc1Sc1ccc(C#N)cc1N`, the Ki in experiment [1] came out at 17.9 µM; in experiment [3] it was 14.1 µM; in experiment [4], 0.00028 µM.

For `CN(C)Cc1cc(Cl)ccc1Oc1ccc(F)cc1N`, the Ki came out at 2.74 µM in experiment [1], 2.53 µM in experiment [3] and 0.00206 µM in experiment [4].

With `CN(C)Cc1ccccc1Oc1ccc(F)cc1N`, the inhibition constant Ki in experiment [1] was 1.08 µM; in experiment [2], 0.0134 µM; in experiment [3], 4.36 µM.
